# Test results as given in ChEMBL document CHEMBL3272156, “(Vinylaryloxy)acetic acids. A new class of diuretic agents. 4. Various ((2-substituted and 2,2-disubstituted vinyl)aryloxy)acetic acids” (1976).
# Assays:
# Canis familiaris [1] = test: Diuretic activity in mongrel dog anesthetized with sodium pentobarbital assessed as urine Na+ level at 10 mg/kg, iv measured after 15 to 45 mins post dose (reference value: 3 to 44 uequiv/min); format: functional, Canis lupus familiaris
# Outline: (§1)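 Dogs given compound iv as the Na salt in water; clearance procedure per ref 1. Baseline is the mean of two 15-min clearance periods before dosing. Response is the mean of two consecutive 15-min periods of maximal Na+ excretion, usually 15–45 min after dosing. Values are from single representative experiments in a series of three or four dogs.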
# Canis familiaris [2] = test: Diuretic activity in mongrel dog anesthetized with sodium pentobarbital assessed as urine volume at 10 mg/kg, iv measured after 15 to 45 mins post dose (reference value: 1 to 5 ml/min); format: functional, Canis lupus familiaris; outline: as §1
# Canis familiaris [3] = test: Diuretic activity in mongrel dog anesthetized with sodium pentobarbital assessed as urine K+ level at 10 mg/kg, iv measured after 15 to 45 mins post dose (reference value: 10 to 44 uequiv/min); format: functional, Canis lupus familiaris; outline: as §1
# Canis familiaris [4] = test: Diuretic activity in mongrel dog anesthetized with sodium pentobarbital assessed as urine Cl- level at 10 mg/kg, iv measured after 15 to 45 mins post dose (reference value: 0 to 30 uequiv/min); format: functional, Canis lupus familiaris; outline: as §1
# Canis familiaris [5] = test: Diuretic activity in mongrel dog […] assessed as urine K+ level per 6 hrs at 1 mg/kg, po as gelatin capsules (reference value: 1 equiv/6 hrs); format: functional, Canis lupus familiaris
# Outline: (§2)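 Trained female mongrel dogs (8–10 kg) given 100 ml water the day before and fasted overnight. On test day they received 250 ml water orally, then 500 ml 1 h later. One hour after that, bladders were catheter-emptied and compound or placebo was given orally in gelatin capsules. Dogs were kept in metabolism cages, and spontaneous urine was pooled with catheter urine at 6 h. Volume and Na+, K+ and Cl− were measured; results are averages per dog group.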
# Canis familiaris [6] = test: Diuretic activity in mongrel dog […] assessed as urine K+ level per 6 hrs at 0.3 mg/kg, po as gelatin capsules (reference value: 1 equiv/6 hrs); format: functional, Canis lupus familiaris; outline: as §2
# Canis familiaris [7] = test: Diuretic activity in mongrel dog […] assessed as urine Cl- level per 6 hrs at 1 mg/kg, po as gelatin capsules (reference value: 2 equiv/6 hrs); format: functional, Canis lupus familiaris; outline: as §2
# Canis familiaris [8] = test: Diuretic activity in mongrel dog […] assessed as urine Na+ level per 6 hrs at 1 mg/kg, po as gelatin capsules (reference value: 2 equiv/6 hrs); format: functional, Canis lupus familiaris; outline: as §2
# Canis familiaris [9] = test: Diuretic activity in mongrel dog assessed as urine Cl- level per 6 hrs at 0.3 mg/kg, po as gelatin capsules (reference value: 2 equiv/6 hrs)
# Canis familiaris [10] = test: Diuretic activity in mongrel dog […] assessed as urine Na+ level per 6 hrs at 0.3 mg/kg, po as gelatin capsules (reference value: 2 equiv/6 hrs); format: functional, Canis lupus familiaris; outline: as §2
# Canis familiaris [11] = test: Diuretic activity in mongrel dog anesthetized with sodium pentobarbital assessed as urine K+ level at 25 mg/kg, iv measured after 15 to 45 mins post dose (reference value: 10 to 44 uequiv/min); format: functional, Canis lupus familiaris; outline: as §1
# Canis familiaris [12] = test: Diuretic activity in mongrel dog anesthetized with sodium pentobarbital assessed as urine volume at 25 mg/kg, iv measured after 15 to 45 mins post dose (reference value: 1 to 5 ml/min); format: functional, Canis lupus familiaris; outline: as §1
# Canis familiaris [13] = test: Diuretic activity in mongrel dog anesthetized with sodium pentobarbital assessed as urine Na+ level at 25 mg/kg, iv measured after 15 to 45 mins post dose (reference value: 3 to 44 uequiv/min); format: functional, Canis lupus familiaris; outline: as §1
# Canis familiaris [14] = test: Diuretic activity in mongrel dog anesthetized with sodium pentobarbital assessed as urine Cl- level at 25 mg/kg, iv measured after 15 to 45 mins post dose (reference value: 0 to 30 uequiv/min); format: functional, Canis lupus familiaris; outline: as §1
# Canis familiaris [15] = test: Diuretic activity in mongrel dog […] assessed as urine Na+ level per 6 hrs at 10 mg/kg, po as gelatin capsules (reference value: 2 equiv/6 hrs); format: functional, Canis lupus familiaris; outline: as §2
# Canis familiaris [16] = test: Diuretic activity in mongrel dog […] assessed as urine K+ level per 6 hrs at 10 mg/kg, po as gelatin capsules (reference value: 1 equiv/6 hrs); format: functional, Canis lupus familiaris; outline: as §2
# Canis familiaris [17] = test: Diuretic activity in mongrel dog […] assessed as urine Cl- level per 6 hrs at 10 mg/kg, po as gelatin capsules (reference value: 2 equiv/6 hrs); format: functional, Canis lupus familiaris; outline: as §2
# Canis familiaris [18] = test: Diuretic activity in mongrel dog […] assessed as urine K+ level per 6 hrs at 5 mg/kg, po as gelatin capsules (reference value: 1 equiv/6 hrs); format: functional, Canis lupus familiaris; outline: as §2
# Canis familiaris [19] = test: Diuretic activity in mongrel dog […] assessed as urine Na+ level per 6 hrs at 5 mg/kg, po as gelatin capsules (reference value: 2 equiv/6 hrs); format: functional, Canis lupus familiaris; outline: as §2
# Canis familiaris [20] = test: Diuretic activity in mongrel dog […] assessed as urine Cl- level per 6 hrs at 5 mg/kg, po as gelatin capsules (reference value: 2 equiv/6 hrs); format: functional, Canis lupus familiaris; outline: as §2
# Canis familiaris [21] = test: Diuretic activity in mongrel dog anesthetized with sodium pentobarbital assessed as urine Na+ level at 5 mg/kg, iv measured after 15 to 45 mins post dose (reference value: 3 to 44 uequiv/min); format: functional, Canis lupus familiaris; outline: as §1
# Canis familiaris [22] = test: Diuretic activity in mongrel dog anesthetized with sodium pentobarbital assessed as urine K+ level at 5 mg/kg, iv measured after 15 to 45 mins post dose (reference value: 10 to 44 uequiv/min); format: functional, Canis lupus familiaris; outline: as §1
# Canis familiaris [23] = test: Diuretic activity in mongrel dog anesthetized with sodium pentobarbital assessed as urine Cl- level at 5 mg/kg, iv measured after 15 to 45 mins post dose (reference value: 0 to 30 uequiv/min); format: functional, Canis lupus familiaris; outline: as §1
# Canis familiaris [24] = test: Diuretic activity in mongrel dog anesthetized with sodium pentobarbital assessed as urine Cl- level at 1 mg/kg, iv measured after 15 to 45 mins post dose (reference value: 0 to 30 uequiv/min); format: functional, Canis lupus familiaris; outline: as §1
# Canis familiaris [25] = test: Diuretic activity in mongrel dog anesthetized with sodium pentobarbital assessed as urine Na+ level at 1 mg/kg, iv measured after 15 to 45 mins post dose (reference value: 3 to 44 uequiv/min); format: functional, Canis lupus familiaris; outline: as §1
# Canis familiaris [26] = test: Diuretic activity in mongrel dog anesthetized with sodium pentobarbital assessed as urine K+ level at 1 mg/kg, iv measured after 15 to 45 mins post dose (reference value: 10 to 44 uequiv/min); format: functional, Canis lupus familiaris; outline: as §1
# Canis familiaris [27] = test: Diuretic activity in mongrel dog anesthetized with sodium pentobarbital assessed as urine volume at 5 mg/kg, iv measured after 15 to 45 mins post dose (reference value: 1 to 5 ml/min); format: functional, Canis lupus familiaris; outline: as §1
# Canis familiaris [28] = test: Diuretic activity in mongrel dog anesthetized with sodium pentobarbital assessed as urine volume at 1 mg/kg, iv measured after 15 to 45 mins post dose (reference value: 1 to 5 ml/min); format: functional, Canis lupus familiaris; outline: as §1
Compound,Activity (Canis familiaris [1]),Activity (Canis familiaris [2]),Activity (Canis familiaris [3]),Activity (Canis familiaris [4]),other results
CC(=C(C#N)C#N)c1ccc(OCC(=O)O)c(Cl)c1Cl,123 uEq/min,2 mL/min,38 uEq/min,125 uEq/min,–
N#CC(C#N)=Cc1ccc(OCC(=O)O)c(Cl)c1Cl,736 uEq/min,5 mL/min,100 uEq/min,665 uEq/min,–
O=C(O)COc1ccc(/C=C2\C(=O)C3CCN2CC3)c(Cl)c1Cl,172 uEq/min,4 mL/min,70 uEq/min,115 uEq/min,–
N#C/C(=C\c1ccc(OCC(=O)O)c(Cl)c1Cl)C(N)=O,180 uEq/min,4 mL/min,35 uEq/min,88 uEq/min,–
C=C(CC)C(=O)c1ccc(OCC(=O)O)c(Cl)c1Cl [ETHACRYNIC ACID],–,–,–,–,Activity (Canis familiaris [5]): 5 equiv; Activity (Canis familiaris [6]): 2 equiv; Activity (Canis familiaris [7]): 26 equiv; Activity (Canis familiaris [8]): 21 equiv; Activity (Canis familiaris [9]): 10 equiv; Activity (Canis familiaris [10]): 8 equiv
NC(=O)C(=Cc1ccc(OCC(=O)O)c(Cl)c1Cl)C(N)=O,195 uEq/min,3 mL/min,86 uEq/min,145 uEq/min,–
CCOC(=O)C(=Cc1ccc(OCC(=O)O)cc1)C(=O)OCC,–,–,–,–,Activity (Canis familiaris [11]): 45 uEq/min; Activity (Canis familiaris [12]): 1 mL/min; Activity (Canis familiaris [13]): 44 uEq/min; Activity (Canis familiaris [14]): 20 uEq/min
C=Cc1ccc(OCC(=O)O)c(Cl)c1Cl,34 uEq/min,1 mL/min,29 uEq/min,2 uEq/min,–
CC(=O)/C(=C/c1ccc(OCC(=O)O)c(Cl)c1Cl)S(=O)(=O)c1ccccc1,183 uEq/min,3 mL/min,58 uEq/min,166 uEq/min,–
CS(=O)(=O)C(=Cc1ccc(OCC(=O)O)c(Cl)c1Cl)S(C)(=O)=O,–,–,–,–,Activity (Canis familiaris [11]): 48 uEq/min; Activity (Canis familiaris [12]): 3 mL/min; Activity (Canis familiaris [13]): 31 uEq/min; Activity (Canis familiaris [14]): 34 uEq/min
N#C/C(=C\c1ccc(OCC(=O)O)c(Cl)c1Cl)S(N)(=O)=O,–,–,–,–,Activity (Canis familiaris [15]): 6 equiv; Activity (Canis familiaris [16]): 4 equiv; Activity (Canis familiaris [17]): 6 equiv
N#C/C=C/c1ccc(OCC(=O)O)c(Cl)c1Cl,448 uEq/min,6 mL/min,59 uEq/min,484 uEq/min,Activity (Canis familiaris [18]): 4 equiv; Activity (Canis familiaris [19]): 12 equiv; Activity (Canis familiaris [20]): 17 equiv
CCOC(=O)C(=Cc1ccc(OCC(=O)O)c(Cl)c1Cl)C(=O)OCC,–,–,–,–,Activity (Canis familiaris [21]): 313 uEq/min; Activity (Canis familiaris [22]): 113 uEq/min; Activity (Canis familiaris [23]): 261 uEq/min; Activity (Canis familiaris [24]): 198 uEq/min; Activity (Canis familiaris [25]): 200 uEq/min; Activity (Canis familiaris [26]): 54 uEq/min; Activity (Canis familiaris [27]): 4 mL/min; Activity (Canis familiaris [28]): 2 mL/min
N#CC(C#N)=Cc1ccc(OCC(=O)O)cc1,64 uEq/min,2 mL/min,10 uEq/min,45 uEq/min,–
N#C/C(=C\c1ccc(OCC(=O)O)c(Cl)c1Cl)C(=O)O,38 uEq/min,1 mL/min,32 uEq/min,29 uEq/min,–
CCOC(=O)/C(C#N)=C/c1ccc(OCC(=O)O)cc1,25 uEq/min,2 mL/min,29 uEq/min,25 uEq/min,Activity (Canis familiaris [11]): 43 uEq/min; Activity (Canis familiaris [12]): 1 mL/min; Activity (Canis familiaris [13]): 79 uEq/min; Activity (Canis familiaris [14]): 16 uEq/min
N#CC(C#N)=Cc1ccc(OCC(=O)O)cc1Cl,14 uEq/min,2 mL/min,34 uEq/min,14 uEq/min,–
O=C(O)COc1ccc(/C=C(/C(=O)Oc2ccccc2)S(=O)(=O)Oc2ccccc2)c(Cl)c1Cl,–,–,–,–,Activity (Canis familiaris [15]): 6 equiv; Activity (Canis familiaris [16]): 2 equiv; Activity (Canis familiaris [17]): 6 equiv
